Assay outcomes deposited in PubChem BioAssay by several laboratories.
Rows were chosen to be rich in hits. Some 1.8% of all compounds tested hit in one or more screens of this group.
CCR6 antagonist – CCR6 (human) receptor antagonism; inhibition, % at 20 µM; hit rate 0.49% among 340,000; AID 493098; CHO-K1 CCR6 PathHunter beta-arrestin, luminescence, CCL20-stimulated;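 active = compounds whose inhibition of the agonist-driven luminescence signal at 20 µM reaches about 50%, limit read from the data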;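 note: cells stimulated with CCL20 at 14 nM final; plate controls were DMSO with CCL20 for no effect and DMSO without agonist for full effect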
Beta2AR agonist – activates human beta-2 adrenergic receptor causing internalization. Am2.2-beta2AR cells, FAP receptor internalization, flow cytometry. response, % (no concentration beside the values). hit rate 0.43% among 340,000. AID 504454;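 active = response above a set limit, near 3 SD of response in nonfluorescent compounds, cut at about 42% in these data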
Target sequence (P07550 whole entry, looked up): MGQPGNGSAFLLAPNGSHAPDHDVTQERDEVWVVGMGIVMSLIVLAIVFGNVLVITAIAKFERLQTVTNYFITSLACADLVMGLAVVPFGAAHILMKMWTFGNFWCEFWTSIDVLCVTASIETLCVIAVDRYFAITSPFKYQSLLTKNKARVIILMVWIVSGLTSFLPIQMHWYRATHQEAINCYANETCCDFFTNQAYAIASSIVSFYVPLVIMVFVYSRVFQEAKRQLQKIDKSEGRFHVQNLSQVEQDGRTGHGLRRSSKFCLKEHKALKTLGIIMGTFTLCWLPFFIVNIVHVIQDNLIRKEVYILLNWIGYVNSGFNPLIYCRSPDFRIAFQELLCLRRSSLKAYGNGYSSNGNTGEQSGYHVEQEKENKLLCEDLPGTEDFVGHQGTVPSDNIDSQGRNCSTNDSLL
EBI2 block – antagonists of human EBI2 receptor; EBI2 beta-arrestin recruitment, luminescence, 7a,25-OHC stimulated; inhibition, % at 5 µM; hit rate 0.81% among 360,000; in the data active = inhibition above about 38%;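 note: enzyme fragment complementation signal reports receptor beta-arrestin coupling in cells; 0% = agonist plus DMSO wells and 100% = wells without agonist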
Target sequence (P32249 whole entry, looked up, the tested form may be a part): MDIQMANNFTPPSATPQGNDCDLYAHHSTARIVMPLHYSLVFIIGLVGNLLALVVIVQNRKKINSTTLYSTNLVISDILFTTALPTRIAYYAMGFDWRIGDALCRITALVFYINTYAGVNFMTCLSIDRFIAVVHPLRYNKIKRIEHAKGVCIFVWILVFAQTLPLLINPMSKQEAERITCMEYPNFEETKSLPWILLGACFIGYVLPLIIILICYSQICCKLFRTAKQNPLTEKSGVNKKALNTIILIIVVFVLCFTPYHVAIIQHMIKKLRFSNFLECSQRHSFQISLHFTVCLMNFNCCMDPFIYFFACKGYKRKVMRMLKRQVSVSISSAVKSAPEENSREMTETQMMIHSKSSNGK
CXCR6 block – CXCR6 (human) receptor inhibition; O00574; CHO-K1 PathHunter CXCR6 beta-arrestin, luminescence; inhibition, % at 20 µM; hit rate 0.36% among 360,000; in the data active = inhibition above about 34%, passing the limit was not always enough;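 note: antagonist mode with CXCL16 agonist at 10 nM final; 0% = 10 nM CXCL16 with DMSO and 100% = unstimulated wells without agonist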
APJ ag – APJ receptor agonism. P35414. CHO-K1 APJ PathHunter beta-arrestin, luminescence; 0% DMSO wells, 100% apelin. activation, % at 20 µM. hit rate 0.11% among 330,000;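 active = activation more than six SD over the plate average, tested at 20 µM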;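 note: 0% = DMSO alone and 100% = apelin-13 at 10 nM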
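Material: CHO-K1 APJ beta-arrestin complementation cell line; Input: cell density 1000 per well; Incubation: compound stimulation 90 min at 25 °C, detection 60 min; Signal: luminescence from split beta-galactosidase complementation, Galacton Star/Emerald II substrate; Controls: DMSO-only wells as negative, 10 nM Apelin-13 as positive control.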
APJ antagonist – blocks the human apelin receptor APJ; CHO-K1 APJ beta-arrestin complementation, luminescence; inhibition, % at 20 µM; hit rate 0.32% among 330,000; P35414;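 active = inhibition above about 40% at 20 µM, limit read from the data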;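 note: cells challenged with 10 nM apelin-13 agonist together with compound; plate controls were apelin-13 plus DMSO wells for no effect and DMSO wells lacking apelin-13 for full effect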
APJ antag confirm – APJ receptor antagonism confirmation | shares compounds with APJ antagonist | APJ beta-arrestin recruitment, luminescence, antagonist mode | hit rate 66% among 950 | inhibition, % at 20 µM; in the data active = inhibition above about 50%
Starred values were filed as active, the others as inactive; x = not tested or not shown.

SMILES | CCR6 antagonist | Beta2AR agonist | EBI2 block | CXCR6 block | APJ ag | APJ antagonist | APJ antag confirm
Cc1sc2nc(C3CC3)nc(N3CCN(C(=O)c4ccc(F)cc4)CC3)c2c1C | 10.2 | -8.0 | 33.9 | 11.0 | 0.3 | 7.2 | x
CCC(=O)N1CCN(c2ccccc2NC(=O)COc2ccccc2Cl)CC1 | 51.0* | 4.8 | 27.1 | 43.4* | -8.6 | 52.1* | 61.5*
Cc1cccc2c1NC(=O)C2=Nc1ccc(Cl)cc1 | 75.9* | 7.6 | 9.2 | 32.2 | -13.8 | 63.0* | 93.9*
O=C(CNC(=O)c1ccc(Br)o1)OCC(=O)c1cccc([N+](=O)[O-])c1 | 83.2* | -5.7 | 18.7 | 32.7 | -9.9 | 62.5* | 62.0*
COc1ccc(NC(=O)/C(Cl)=C(/Cl)S(=O)Cc2ccccc2Cl)cn1 (centres undefined) | 96.0* | 57.9* | x | x | -6.2 | 78.6* | 104.0*
CCOC(=O)C1=C(c2ccccc2)Nc2ncnn2C1c1ccc(C(=O)O)cc1 (centres undefined) | 3.9 | 6.2 | 3.6 | -7.7 | 4.9 | 9.0 | x
N#C/C(=N/Nc1ccccc1[N+](=O)[O-])C(N)=S | 35.9 | 11.3 | -2.5 | 18.3 | -9.1 | 40.2* | 104.6*
O=C(CSC1=Nc2ccccc2C2=NC(c3ccccc3)C(=O)N12)NC1CCCCC1 (centres undefined) | 42.9 | 12.4 | 8.6 | 29.7 | -10.6 | 14.1 | x
Cc1ccc(C(=O)CNc2ccc(C)c(Cl)c2)cc1 | 60.5* | 8.0 | 34.6 | 22.4 | -7.8 | 63.6* | 93.1*
Cc1ccc(NCC(=O)c2ccccc2)cc1Cl | 73.0* | 12.8 | 23.5 | 49.2* | -16.8 | 94.2* | 100.6*
O=C(Nc1nnc(SCc2ccc(F)cc2)s1)c1cnccn1 | 19.9 | -3.6 | -7.0 | 2.2 | -3.7 | 49.4* | 60.1*
O=C(CNS(=O)(=O)c1ccccc1F)NNC(=O)c1ccc(Br)cc1 | 6.0 | -11.5 | 3.3 | -11.1 | -1.0 | 8.2 | x
CCOC(=O)c1c(-c2ccc(-c3ccccc3)cc2)csc1NC(=O)CNCCN(C)C | 78.3* | 20.3 | -7.0 | 32.1 | -6.0 | 42.9* | 95.7*
Cc1ccc(NS(=O)(=O)c2c(C)[nH]c(C)c2C(=O)N2CCCCC2)c(Br)c1 | 14.2 | -1.4 | 3.5 | 7.1 | -1.5 | -11.8 | x
C=CCn1c(=O)[nH]c2cc(C(=O)N3CC=C(c4ccccc4)CC3)ccc2c1=O | 11.6 | 26.5 | 0.9 | -16.8 | -4.5 | 52.5* | -12.9
COc1cc(/C=C/C(=O)Nc2ccc(C(C)=O)cc2)cc(OC)c1OC | -3.1 | 7.2 | -17.3 | -9.3 | -1.5 | 8.7 | x
O=C(C1=C(O)C(=O)N(CCN2CCOCC2)C1c1cccc(O)c1)c1cc2ccccc2o1 (centres undefined) | 7.1 | -11.6 | 4.6 | -1.7 | -2.1 | 24.1 | x
CCN1C=C(Cc2cccs2)C2=C(C1)C(c1cccs1)C(C#N)=C(N)O2 (centres undefined) | 32.5 | 21.6 | 5.7 | 8.9 | -4.4 | 40.8* | -14.5
Oc1ccccc1-c1nnc(COc2ccc(Cl)cc2Cl)o1 | 13.8 | 4.0 | 0.6 | 19.6 | -2.9 | -0.1 | x
CN1C(=O)/C(=C2/C=Cc3ccccc3N2CCCS(=O)(=O)O)SC1=S | 58.0* | 5.0 | -0.3 | 37.5 | -8.5 | 47.1* | 95.9*
CCOc1ccc(C(=O)N2CCN(c3ccccn3)CC2)cc1 | 4.6 | 0.3 | 14.9 | -2.8 | -2.5 | 8.2 | x
O=C(O)c1ccc(N=N/C(=N\Nc2ccc(C(=O)O)cc2)c2ccccc2)cc1 | 49.4 | 3.7 | 17.2 | 25.2 | -6.6 | 54.9* | 84.1*
O=C(N/N=C/c1ccc(-c2ccccc2Cl)o1)c1ccccc1 | 10.2 | -0.1 | 4.0 | -4.8 | -2.5 | 1.0 | x
N#Cc1c(N)n(CCc2ccc(F)cc2)c2nc3ccccc3nc12 | 20.1 | 5.3 | 11.8 | 14.0 | -1.2 | 64.5* | -6.7
CC(C)CCNC(=O)C(=O)Nc1ccc2c(c1)N(S(=O)(=O)c1cccs1)CCC2 | 11.6 | -8.7 | 2.5 | 7.4 | -4.4 | -6.2 | x
SMILES | CCR6 antagonist | Beta2AR agonist | EBI2 block | CXCR6 block | APJ ag | APJ antagonist | APJ antag confirm
O=C1OCC(CO)(CO)N=C1NNc1cc(Cl)ccc1Cl | 33.5 | 2.6 | 2.1 | 31.7 | -11.4 | 69.8* | 74.1*
CCc1noc(C)c1C(=O)NC1CC(C)(C)Cc2c1cnn2-c1ccccc1 (centres undefined) | x | -3.0 | -2.1 | 7.6 | -7.0 | 41.2* | 25.2
CN(CC(=O)Nc1cc(Cl)ccc1-n1cncn1)Cc1ccccc1N1CCOCC1 | x | x | -1.2 | -2.8 | x | x | x
CCSc1nnc(NC(=O)c2ccccn2)s1 | 36.9 | 1.0 | 8.2 | 24.4 | -6.2 | 43.6* | 60.0*
COC(=O)c1ccccc1NCC(=O)c1ccc(OC)cc1 | 37.2 | -2.8 | 0.9 | 13.7 | -9.9 | -6.6 | x
Cc1cc(/C=N\NC(=O)CC(=O)NC2CCCCC2)c(C)n1-c1cccc(Cl)c1Cl | 13.1 | 3.1 | 1.9 | 4.9 | -0.1 | -8.2 | x
O=c1ccn(C2CCCO2)c(=O)[nH]1 (centres undefined) | -4.0 | -1.9 | 10.7 | -1.7 | x | x | x
C=CCn1c(-c2cccc3ccccc23)n[nH]c1=S | -18.1 | -8.9 | 13.1 | 4.2 | -1.6 | 43.1* | 14.7
CCOC(=O)[C@@H]1[C@H]2COc3ccccc3[C@@H]2N2C(=O)N(c3ccc(C(F)(F)F)cc3)C(=O)[C@]12C | 14.1 | -0.4 | 2.6 | 5.7 | 4.0 | 23.9 | x
CCCSc1cc(NCCOC(C)=O)c([N+](=O)[O-])c2nonc12 | 17.5 | -3.9 | 7.8 | 5.8 | -3.7 | 22.2 | x
Cc1nc([N+](=O)[O-])c(Br)n1CC(=O)c1ccc(Cl)cc1 | 24.1 | 24.6 | 1.0 | 11.7 | 4.4 | 9.1 | x
COc1ccc(-n2c(N)c(C(=O)NCc3ccco3)c3nc4ccccc4nc32)cc1 | 15.5 | 0.1 | 18.6 | 3.1 | -1.6 | 3.9 | x
CC(=O)c1cccc(NC(=O)Cn2cnc(S(=O)(=O)N3CCC(C)CC3)c2)c1 | -2.8 | 2.0 | 9.0 | -9.1 | -3.2 | 41.6* | 23.1
C#Cc1ccc([C@@H]2C=C(C(=O)N3CCN(Cc4ccccc4)CC3)O[C@H](OCC)[C@H]2CCCO)cc1 | 11.0 | -4.1 | 24.1 | 3.4 | 3.0 | 11.4 | x
CN(C)CCCN(C(=O)CCc1ccccc1)c1nc2ccc(F)cc2s1 | 5.6 | -0.1 | 1.4 | -5.6 | -2.2 | 5.5 | x
CC(C)c1cc(CNC(=O)c2cc(COc3cncc(Cl)c3)on2)on1 | 20.4 | -12.8 | 4.2 | -2.8 | 1.8 | 9.8 | x
Cc1ccc(N=C2C(=O)Nc3c(C)cccc32)cc1 | 58.2* | 3.1 | 11.4 | 18.1 | -8.9 | 42.6* | 94.7*
CC1=CC(=O)C2=C(C)CCC3C(C)C(=O)OC3C12 (centres undefined) | x | x | -7.8 | -2.3 | x | x | x
Cc1ccc(S(=O)(=O)N2CCCC2C(=O)NCCc2ccccc2)cc1 (centres undefined) | -8.0 | -3.3 | 2.9 | -8.5 | -1.3 | 5.0 | x
O=C(CNS(=O)(=O)c1ccccc1)OCC(=O)c1cccc([N+](=O)[O-])c1 | 47.4 | -2.7 | 2.8 | 30.9 | -4.2 | 45.7* | 87.3*
COc1ccc(C(=O)CC(=O)C(=O)Nc2cccc(F)c2)cc1 | 18.8 | 9.1 | 6.5 | 13.4 | -0.6 | 4.6 | x
Cc1ccc(N=C2C(=O)Nc3ccc(Br)cc32)cc1 | 54.4* | -0.4 | 17.1 | 36.2 | -15.6 | 68.5* | 155.9*
COc1cc(/C=C/c2ccc3cccc(OC)c3n2)c(O)c([N+](=O)[O-])c1 | 53.8* | 3.3 | 24.8 | 42.0* | -6.5 | 44.4* | 73.8*
CC1CC(C)CN(C(=O)COC(=O)c2ccc(Cl)nc2)C1 (centres undefined) | -2.3 | 5.3 | 4.0 | -0.3 | -9.0 | 9.4 | x
